Measured values: ChEMBL document CHEMBL2424551, “Synthesis, in vitro evaluation and molecular modelling of naphthalimide analogue as anticancer agents” (2013)

Columns and labels:
Format in all cases: functional
[1] = tested on: T47D; assay: Growth inhibition of human T47D cells at 10 uM after 48 hrs by SRB assay; conditions: read-out: GI
Method in brief: (§1)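 NCI 60-cell-line screen with a single 10 µM dose. Cells are grown in RPMI 1640 with 5% FBS and 2 mM L-glutamine, plated at 5000–40,000 cells/well according to doubling time, and preincubated 24 h at 37 °C, 5% CO2; time-zero plates are TCA-fixed at that point. Drug exposure is 48 h. Adherent cells are fixed with cold TCA, stained with 0.4% SRB in 1% acetic acid and read at 515 nm. Percent growth is calculated relative to time-zero and untreated controls and reported as GI%.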

[2] = tested on: IGROV-1; assay: Growth inhibition of human IGROV1 cells at 10 uM after 48 hrs by SRB assay; conditions: IGROV-1, 48 h, read-out: GI
Method in brief: (§2)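 Cells grown in RPMI 1640 with 5% FBS and 2 mM L-glutamine, plated at 5000–40,000 cells/well by doubling time and preincubated 24 h (37 °C, 5% CO2); a time-zero plate is TCA-fixed. Single dose added, then 48 h incubation. Fixed with cold TCA, stained with 0.4% SRB, dye solubilized in 10 mM Tris base, absorbance at 515 nm; percent growth vs time-zero and untreated control.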

[3] = tested on: UACC-62; assay: Growth inhibition of human UACC62 cells at 10 uM after 48 hrs by SRB assay; conditions: UACC-62, 48 h, read-out: GI; method in brief: as §1
[4] = tested on: Malme-3M; assay: Growth inhibition of human MALME-3M cells at 10 uM after 48 hrs by SRB assay; conditions: read-out: GI; method in brief: as §2
[5] = tested on: SNB-75; assay: Growth inhibition of human SNB75 cells at 10 uM after 48 hrs by SRB assay; conditions: SNB-75, 48 h, read-out: GI; method in brief: as §1
[6] = tested on: HOP-92; assay: Growth inhibition of human HOP92 cells at 10 uM after 48 hrs by SRB assay; conditions: HOP-92, 48 h, read-out: GI; method in brief: as §2
[7] = tested on: HT-29; assay: Growth inhibition of human HT-29 cells at 10 uM after 48 hrs by SRB assay; conditions: HT-29, 48 h, read-out: GI; method in brief: as §2
[8] = tested on: CCRF-CEM; assay: Growth inhibition of human CCRF-CEM cells at 10 uM after 48 hrs by SRB assay; conditions: read-out: GI; method in brief: as §2
[9] = tested on: LOX IMVI; assay: Growth inhibition of human LOXIMVI cells at 10 uM after 48 hrs by SRB assay; conditions: read-out: GI; method in brief: as §2
[10] = tested on: KM12; assay: Growth inhibition of human KM12 cells at 10 uM after 48 hrs by SRB assay; conditions: KM12, 48 h, read-out: GI; method in brief: as §2
[11] = tested on: TK-10; assay: Growth inhibition of human TK10 cells at 10 uM after 48 hrs by SRB assay; conditions: TK-10, 48 h, read-out: GI; method in brief: as §1
[12] = tested on: RXF 393; assay: Growth inhibition of human RXF393 cells at 10 uM after 48 hrs by SRB assay; conditions: RXF 393, 48 h, read-out: GI; method in brief: as §2
[13] = tested on: MDA-MB-435; assay: Growth inhibition of human MDA-MB-435 cells at 10 uM after 48 hrs by SRB assay; conditions: MDA-MB-435, 48 h, read-out: GI; method in brief: as §2
[14] = tested on: OVCAR-8; assay: Growth inhibition of human OVCAR8 cells at 10 uM after 48 hrs by SRB assay; conditions: OVCAR-8, 48 h, read-out: GI; method in brief: as §2
[15] = tested on: NCI-H23; assay: Growth inhibition of human NCI-H23 cells at 10 uM after 48 hrs by SRB assay; conditions: NCI-H23, 48 h, read-out: GI; method in brief: as §2
[16] = tested on: SF-268; assay: Growth inhibition of human SF268 cells at 10 uM after 48 hrs by SRB assay; conditions: SF-268, 48 h, read-out: GI; method in brief: as §2
[17] = tested on: Hs-578T; assay: Growth inhibition of human Hs578T cells at 10 uM after 48 hrs by SRB assay; conditions: read-out: GI; method in brief: as §2
[18] = tested on: ACHN; assay: Growth inhibition of human ACHN cells at 10 uM after 48 hrs by SRB assay; conditions: read-out: GI; method in brief: as §2
[19] = tested on: BT-549; assay: Growth inhibition of human BT549 cells at 10 uM after 48 hrs by SRB assay; conditions: BT-549, 48 h, read-out: GI; method in brief: as §2
[20] = tested on: OVCAR-5; assay: Growth inhibition of human OVCAR5 cells at 10 uM after 48 hrs by SRB assay; conditions: OVCAR-5, 48 h, read-out: GI; method in brief: as §2
[21] = tested on: HCT-116; assay: Growth inhibition of human HCT116 cells at 10 uM after 48 hrs by SRB assay; conditions: HCT-116, 48 h, read-out: GI; method in brief: as §2
[22] = tested on: PC-3; assay: Growth inhibition of human PC3 cells at 10 uM after 48 hrs by SRB assay; conditions: PC-3, 48 h, read-out: GI; method in brief: as §2
[23] = tested on: NCI-H226; assay: Growth inhibition of human NCI-H226 cells at 10 uM after 48 hrs by SRB assay; conditions: NCI-H226, 48 h, read-out: GI; method in brief: as §2
[24] = tested on: NCI-H522; assay: Growth inhibition of human NCI-H522 cells at 10 uM after 48 hrs by SRB assay; conditions: NCI-H522, 48 h, read-out: GI; method in brief: as §2

| Structure (SMILES) | inhibition of growth at 10 µM [1] | inhibition of growth at 10 µM [2] | inhibition of growth at 10 µM [3] | inhibition of growth at 10 µM [4] | inhibition of growth at 10 µM [5] | inhibition of growth at 10 µM [6] | inhibition of growth at 10 µM [7] | inhibition of growth at 10 µM [8] | inhibition of growth at 10 µM [9] | inhibition of growth at 10 µM [10] | inhibition of growth at 10 µM [11] | inhibition of growth at 10 µM [12] | inhibition of growth at 10 µM [13] | inhibition of growth at 10 µM [14] | inhibition of growth at 10 µM [15] | inhibition of growth at 10 µM [16] | inhibition of growth at 10 µM [17] | inhibition of growth at 10 µM [18] | inhibition of growth at 10 µM [19] | inhibition of growth at 10 µM [20] | further results |
| --- | --- | --- | --- | --- | --- | --- | --- | --- | --- | --- | --- | --- | --- | --- | --- | --- | --- | --- | --- | --- | --- |
| CCCCNc1ccc2c3c1cccc3c(=O)n1c3ccccc3nc21 | 64.3% | 58.2% | < 20% | < 20% | 26.6% | 38.8% | < 20% | 25% | 24.1% | 22.3% | 29.8% | < 20% | < 20% | < 20% | 40% | < 20% | < 20% | < 20% | < 20% | < 20% | inhibition of growth at 10 µM [21]: < 20%; inhibition of growth at 10 µM [22]: < 20%; inhibition of growth at 10 µM [23]: 26.3%; inhibition of growth at 10 µM [24]: 28.1% |
| O=c1c2cccc3c(Nc4ccccn4)ccc(c32)c2nc3ccccc3n12 | 53.4% | 43.4% | 35.7% | < 20% | 21.4% | 45.1% | 35.4% | 48.2% | 30.4% | 25.2% | 34.2% | < 20% | < 20% | 24.6% | 34.5% | < 20% | < 20% | 23.9% | < 20% | < 20% | inhibition of growth at 10 µM [21]: 35%; inhibition of growth at 10 µM [22]: 36%; inhibition of growth at 10 µM [23]: 30.4%; inhibition of growth at 10 µM [24]: 43.4% |
| O=c1c2cccc3c(NC4CCCCC4)ccc(c32)c2nc3ccccc3n12 | 67.5% | 58.8% | < 20% | < 20% | < 20% | 51.5% | 23.1% | 34.6% | 26.6% | < 20% | 22.6% | < 20% | < 20% | < 20% | 54% | < 20% | < 20% | 27.1% | < 20% | < 20% | inhibition of growth at 10 µM [21]: < 20%; inhibition of growth at 10 µM [22]: 20.1%; inhibition of growth at 10 µM [23]: 28%; inhibition of growth at 10 µM [24]: 38.5% |
